Screens from PubChem.
An excerpt weighted towards active compounds, which were near 3.3% of everything screened.
ABCB6 inh 2 = blocks the human ABCB6 transporter | fluorescence ratio to DMSO, % at 10 µM | K562-ABCB6 porphyrin accumulation, flow cytometry, 1 h; active compounds read low | actives 0.19% (n = 360,000);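 active = fluorescence ratio to DMSO below 75%, the collection mean minus 3 SD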;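 note: signal is porphyrin accumulated inside mitochondria; 100% equals median channel fluorescence of DMSO control wells; lower ratio means ABCB6 inhibition with less porphyrin fluorescence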
GAA850 FXN act = activators of GAA850 frataxin (FXN) promoter; HEK293 lucGAA850 FXN promoter luciferase reporter, 24 h; percent of 10 µM SAHA response; activation, % at 6 µM; actives 0.56% (n = 360,000); AID 540364;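 active = activation above the average of all compounds screened plus 3 SD, cutoff fixed separately per campaign, cut at about 7.5% in these data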;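 note: 0% = DMSO wells and 100% = 10 µM SAHA wells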
AHR activator = activates the human aryl hydrocarbon receptor; AHR-responsive luciferase reporter cells, luminescence; actives 2.5% (n = 320,000); activation, % at 5 µM; in the data active = activation above about 47%;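 note: 0% = vehicle wells and 100% = reference agonist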
Target sequence (P35869 whole entry, looked up): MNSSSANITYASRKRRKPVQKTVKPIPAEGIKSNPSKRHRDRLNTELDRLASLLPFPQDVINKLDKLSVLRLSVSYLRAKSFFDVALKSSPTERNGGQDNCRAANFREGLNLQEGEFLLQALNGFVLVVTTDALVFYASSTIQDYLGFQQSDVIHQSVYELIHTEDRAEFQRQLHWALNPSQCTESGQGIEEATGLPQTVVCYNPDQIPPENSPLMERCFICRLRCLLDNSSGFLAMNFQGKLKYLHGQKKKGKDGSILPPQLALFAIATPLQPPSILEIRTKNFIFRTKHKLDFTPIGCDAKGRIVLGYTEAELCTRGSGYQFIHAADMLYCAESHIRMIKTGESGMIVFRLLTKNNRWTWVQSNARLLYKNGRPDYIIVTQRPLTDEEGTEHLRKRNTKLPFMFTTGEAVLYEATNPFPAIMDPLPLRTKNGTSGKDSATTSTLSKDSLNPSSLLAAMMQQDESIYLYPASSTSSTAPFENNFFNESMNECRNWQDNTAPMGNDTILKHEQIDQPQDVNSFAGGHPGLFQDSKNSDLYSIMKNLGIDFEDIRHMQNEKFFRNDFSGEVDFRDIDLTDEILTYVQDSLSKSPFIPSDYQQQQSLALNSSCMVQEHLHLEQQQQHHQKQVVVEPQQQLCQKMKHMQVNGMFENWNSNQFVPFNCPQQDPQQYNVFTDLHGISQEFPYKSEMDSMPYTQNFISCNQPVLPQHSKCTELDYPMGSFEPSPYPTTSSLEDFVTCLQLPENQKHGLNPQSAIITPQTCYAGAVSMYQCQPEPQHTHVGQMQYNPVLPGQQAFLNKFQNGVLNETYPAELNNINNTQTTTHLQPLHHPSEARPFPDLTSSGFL
STAT3 activator = increases IL-6 driven STAT3 reporter signal; U3A cells, IL-6 STAT3-luciferase reporter, luminescence; 100% = signal with IL-6 EC80 alone; actives 0.91% (n = 190,000); activation (% of control), % at 5.6 µM; AID 871;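 active = activation above the screen-wide mean of compound activation plus 3 SD, cut at about 130% in these data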;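 note: 0% = background luminescence of wells with medium and substrate only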
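System – human U3A cells carrying STAT3-luciferase construct · Probe or stimulus – Interleukin-6, 33 ng/mL · Schedule – compound 1 h, then IL-6 6 h at 37 °C · Signal – luminescence from STAT3-driven luciferase reporter · Evaluation – percent of IL-6-only median luminescence · Benchmarks – IL-6-only high control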
Numbers without * were called inactive; . = no result shown.

SMILES	ABCB6 inh 2	GAA850 FXN act	AHR activator	STAT3 activator
O=C(Nc1ccc2c(c1)OCO2)c1ccc(NC2CC2)c([N+](=O)[O-])c1	99	1	52*	99
O=C(Nc1cccc(S(=O)(=O)NC2=NCCC2)c1)c1ccccc1OC(F)F	79	1	1	.
Cc1ccc(-c2nc3ccccc3c(C(=O)NCc3cccs3)c2C)cc1	97	0	23	143*
CSc1n[nH]c2nc3c(c(=O)n12)C1(CCCC1)Cc1ccccc1-3	102	1	79*	110
Cc1ccc(NCc2ccc(O)c3ncccc23)cc1C	103	-1	1	135*
CN1C(=O)c2ccc(C(=O)Nc3ccccc3O)cc2C1=O	104	-1	56*	.
Cc1c(-c2ccccc2)nc(-c2ccccc2)[nH]c1=O	108	3	24	96
COc1cc(NC(=O)c2cc3cccc(OC)c3o2)cc(C(=O)Nc2cccc(C(F)(F)F)c2)c1	95	-7	73*	.
COc1ccc(Cl)cc1N(CC(=O)NC1CC1)S(=O)(=O)c1ccc(C)c([N+](=O)[O-])c1	92	-2	11	97
O=c1[nH]c(=O)n(Cc2ccc(Oc3ccccc3)cc2)cc1Br	98	3	1	.
COc1ccc(N2C(=O)CSC(c3ccccc3)C2=O)cc1 (stereo not given)	110	2	1	100
O=C(Nc1nncs1)c1ccc2c(c1)OCO2	89	1	65*	.
COC1Cc2ccccc2N(C(N)=O)c2ccccc21 (stereo not given)	94	1	48*	.
O=C(NCc1cccc(C(F)(F)F)c1)C1CCCN(c2cnccn2)C1 (stereo not given)	89	1	52*	.
CCc1nnc(NC(=O)c2cc(-c3ccncc3)nc3ccccc23)s1	102	0	62*	.
O=C1NC(Cc2ccc(O)cc2)c2nc3ccccc3c(=O)n2-c2ncccc21 (stereo not given)	95	1	.	.
COc1ccc(Cn2nnnc2CN(Cc2cc3ccc(C)cc3[nH]c2=O)C2CCCC2)cc1	92	-2	6	101
Cc1cccc(CN2CCc3c([nH]c4ccccc34)C2C(C)(C)C)n1 (stereo not given)	102	1	60*	.
O=C(NNc1nc2cc3c(cc2s1)OCCO3)c1ccccc1	91	3	74*	104
Cc1nnc(NC(=O)c2csc3c2CCCC3)s1	.	.	55*	91
CCc1c(C)nc2ccc(Br)cc2c1Cl	105	1	1	96
O=C(NCCCn1ccnc1)c1sc2cccc(F)c2c1Cl	91	-1	78*	104
COc1ccc(Nc2nc(N)nc(CSCCO)n2)cc1	89	4	28	104
CCC(=O)Oc1ccc(C(=O)Nc2c[nH]c(=O)[nH]c2=O)cc1	95	1	10	107
Cc1cc(NC(=O)CN(C)CC(=O)Nc2ccc(Cl)cc2)no1	92	0	6	.
SMILES	ABCB6 inh 2	GAA850 FXN act	AHR activator	STAT3 activator
Cc1ccc2nc(-c3sc4nc(C)cc(C)c4c3N)[nH]c2c1	104	4	-10	140*
CCOC(=O)[C@@H]1[C@H]2COc3ccccc3[C@@H]2N2C(=O)N(c3cccc(Cl)c3)C(=O)[C@@]12C	94	6	6	.
O=C(Nc1ccc(F)cc1)N1CCc2ccccc2C1	103	2	69*	92
O=C(NN1C(=O)c2ccccc2C1=O)c1ccccc1[N+](=O)[O-]	100	-1	3	104
O=c1c(O)c(-c2ccc3c(c2)OCO3)oc2ccccc12	103	3	69*	88
O=c1[nH]nc(CNc2ccc(C(F)(F)F)cc2)c2ccccc12	103	5	7	85
CCn1c(/C=C/c2cccc([N+](=O)[O-])c2)nc2ccccc2c1=O	98	3	68*	94
Cc1cccc(OCC(=O)N/N=C\c2cn(C)c3ccccc23)c1	97	-1	72*	97
COc1ccccc1OCC#CCn1ccnc1	93	-1	60*	104
Cn1c(=NC(=O)CS(=O)(=O)c2ccccc2)sc2cc([N+](=O)[O-])ccc21	103	2	-8	.
O=C(COC(=O)COc1ccc(Cl)cc1)Nc1cccnc1Cl	101	1	.	.
CCC(c1nnnn1CC1CCCO1)N(CCCO)Cc1cc2cccc(C)c2[nH]c1=O (stereo not given)	100	1	11	104
COc1ccc(Cl)cc1CNC[C@H]1O[C@@H](n2ccc(N)nc2=O)[C@H](O)[C@@H]1O	102	2	.	.
Cc1c(C(=O)NC2CCCC2)oc2ccccc12	97	3	61*	.
O=C(NCCc1ccc(C(F)(F)F)cc1)C1CCC(=O)N(CCCc2ccccc2)C1 (stereo not given)	97	-1	-1	.
O=C(Nc1ccccc1O)c1ccc2c(c1)C(=O)N(c1ccccc1)C2=O	98	2	.	.
CCNC(=S)N/N=C/c1cn(Cc2ccc(F)cc2)c2ccccc12	91	1	39	106
Cc1cc(C)cc(N(C(=O)c2nsc(Cl)c2Cl)C(C(=O)NC2CCCC2)c2ccc(O)cc2)c1 (stereo not given)	100	-4	0	103
C#CCNC(=O)C1=C[C@H](c2cn(C(C)=O)c3ccccc23)C[C@H](OCc2ccc(CO)cc2)O1	91	-4	41	.
Cc1cc2cc(C)c(NCCNC(=O)c3cccc(F)c3)nc2cc1C	97	2	56*	102
S=C(NCc1ccco1)N1CCN(c2ccccc2Cl)CC1	100	1	0	95
O=C1Nc2cc(Cl)c(Cl)cc2N(O)N1c1ccc(Cl)c(Cl)c1	104	1	57*	104
CC(C)Oc1ccccc1OC1(C)CCN(Cc2ccc(OC(F)(F)F)cc2)C1 (stereo not given)	100	2	.	.
C=CCSc1n[nH]c2nc3c(c(=O)n12)C1(CCCC1)Cc1ccccc1-3	103	-2	59*	105
Cc1cccc(NC(=O)c2ccccc2O)c1C	94	3	38	105
SMILES	ABCB6 inh 2	GAA850 FXN act	AHR activator	STAT3 activator
Cc1ccc(S(=O)(=O)/N=S(\C)CC2CC2(Cl)Cl)cc1 (stereo not given)	97	-1	-1	98
c1ccc(N2CCN(c3cnc4ccccc4n3)CC2)cc1	100	3	-7	87
O=C(NNC(=S)NC(=O)c1ccc(Br)cc1)c1ccc([N+](=O)[O-])cc1	98	1	2	.
COc1cc(/C=N/NC2=NCCCCC2)ccc1O	95	0	4	.
O=C(OCC(=O)c1c[nH]c2ccccc12)c1ccc([N+](=O)[O-])s1	102	3	15	135*
COc1ccc(NC(=O)Nc2cccc3c2O[C@H](CN(C)C(=O)Nc2ccc4c(c2)OCO4)[C@@H](C)CN([C@H](C)CO)C3=O)cc1	87	-4	2	.
O=S(=O)(NC(CO)Cc1ccccc1)c1ccc(Br)cc1F (stereo not given)	94	1	.	.
COc1ccc(NC(=S)N2CCc3ccccc32)cc1OC	103	2	53*	.
Cc1cc(N)ccc1N1CCCC1	102	-3	7	104
